Screening data as filed in PubChem.
Compounds with a hit are over-represented: about 3.5% of the library has one in this group of screens.
RGS4 pot – potentiators or activators of RGS4. HEK293 M3R/inducible RGS4, carbachol calcium flux Fluo4; hits give low values. B-score at 10 µM. hit rate 0.92% among 310,000;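 active = B-score of the integrated calcium signal more than 4 SD below the library mean, with starting fluorescence not abnormally high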;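 note: negative B-score means reduced calcium response which marks RGS4 activation or potentiation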
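Assay system: Inducible-RGS4 HEK293 cells carrying M3 receptor | Schedule: Compound preincubation 20 min at room temperature before agonist | Signal: Kinetic calcium fluorescence imaging with Fluo4-AM dye, 2 µM | Read-out basis: B score from integrated fluorescence ratio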
MrgX1 ag – human MrgX1 receptor agonism, primary screen; hit rate 0.44% among 310,000; AID 588627; B-score at 10 µM; Q96LB2; MrgX1-HEK293 cells, Fluo-4 calcium fluorescence, agonist mode; hits give high values;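 active = calcium response B-score plate-corrected fluorescence ratio at least 3 library SD, with starting fluorescence B-score inside 5 SD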
Target sequence (Q96LB2 whole entry, looked up): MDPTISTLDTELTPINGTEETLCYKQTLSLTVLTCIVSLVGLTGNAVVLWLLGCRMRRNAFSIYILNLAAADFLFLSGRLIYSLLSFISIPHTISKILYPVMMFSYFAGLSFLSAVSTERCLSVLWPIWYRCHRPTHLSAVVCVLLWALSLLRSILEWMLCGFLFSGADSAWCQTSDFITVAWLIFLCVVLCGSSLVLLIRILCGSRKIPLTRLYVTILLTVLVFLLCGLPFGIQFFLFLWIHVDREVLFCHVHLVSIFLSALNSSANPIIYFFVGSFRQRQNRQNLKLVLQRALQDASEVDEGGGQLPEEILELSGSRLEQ
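Material – MrgX1-expressing HEK293 cells · Input – 15,000 cells seeded per well · Dosing – compound as first of three additions · Times – overnight seeding, then 1 h dark dye loading · Measured by – kinetic Fluo-4 NW fluorescence of intracellular calcium · Read-out – B-scored fluorescence response ratio · Benchmarks – positive and negative control wells on each plate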
MrgX1 PAM – allosterically activates human MrgX1 receptor signaling. Q96LB2. MrgX1-HEK293, Fluo-4 calcium flux, FDSS; hits give high values. B-score at 10 µM. hit rate 0.63% among 310,000. AID 588675;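 active = plate-corrected calcium response at least 3 library SD above typical, normal starting fluorescence, not activating the receptor alone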;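 note: compound read alongside a low EC10 to EC30 dose of BAM8-22 agonist; peak minus trough fluorescence over baseline measured at the second addition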
RGS4 inh – human RGS4 inhibition; P49798; HEK293 M3R/RGS4 inducible, Fluo-4 calcium flux; hits give high values; triggered by carbachol at its EC20; B-score at 10 µM; hit rate 0.45% among 310,000; AID 463165;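 active = B-score, a plate-corrected calcium signal, over three deviations above library mean, with baseline fluorescence within five deviations of library mean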;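 note: RGS4 expression induced by doxycycline in cells with stable M3 receptor; B-score is computed from the integrated fluorescence ratio over baseline after carbachol; higher B-score means a larger calcium signal and so more RGS4 inhibition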
Target sequence (P49798 whole entry, looked up): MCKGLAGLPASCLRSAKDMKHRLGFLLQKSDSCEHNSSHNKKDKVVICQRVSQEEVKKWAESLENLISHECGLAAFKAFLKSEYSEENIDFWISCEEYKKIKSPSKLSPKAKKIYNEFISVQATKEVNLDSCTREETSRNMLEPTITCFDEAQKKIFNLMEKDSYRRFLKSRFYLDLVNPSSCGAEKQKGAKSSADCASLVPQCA
MrgX1 antag – blocks BAM8-22 activation of human MrgX1 receptor; Q96LB2; MRGX1-HEK293 calcium flux, Fluo-4, BAM8-22 antagonism; hits give low values; B-score at 10 µM; hit rate 1.3% among 310,000; AID 588676;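 active = calcium-response B-score plate-corrected more than 3 library SD below zero, starting fluorescence within 5 deviations, no agonist response on first addition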;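 note: peak minus trough fluorescence over baseline after final BAM8-22 challenge near maximal dose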
MrgX1 allo conf – reconfirmed allosteric activator of human MrgX1 receptor; shares compounds with MrgX1 PAM; MrgX1-HEK293, Fluo-4 calcium fluorescence, FDSS; activation (ratio percentage), % at 10 µM; hit rate 13% among 1,200; AID 602413;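 active = ratio at least 3 SD above the weak peptide control, stable starting fluorescence, no direct agonism earlier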;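 note: compound followed by low BAM8-22 agonist challenge near EC20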
MrgX1 antag conf – reconfirmed antagonist of human MrgX1 receptor signaling | MrgX1-HEK293, BAM8-22 calcium flux, Fluo-4; hits give low values | remaining BAM8-22 calcium response % of control (hits give low values), % at 10 µM | shares compounds with MrgX1 antag | hit rate 19% among 2,300;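 active = remaining agonist calcium response no higher than 100% minus 3 SD of agonist-only control wells, with starting fluorescence near control levels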;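 note: agonist BAM8-22 given at a near maximal EC90 to ECmax level; peak minus minimum fluorescence divided by baseline after agonist addition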
HEK293 Ca flux – activity in parental HEK293 cells lacking MrgX1; shares compounds with MrgX1 antag; Fluo-4 calcium fluorescence, FDSS; fluorescence ratio F(max-min)/F0 at 10 µM; hit rate 2% among 4,000;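 active = duplicate-averaged calcium fluorescence ratio at least three times the standard deviation of buffer wells, a nonspecific response in parental cells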
HEK293 Ca counter – MrgX1 allosteric activator counter-screen hit in parental HEK293 cells; shares compounds with MrgX1 antag; parental HEK293 calcium flux, Fluo-4 fluorescence ratio; hits give high values; fluorescence ratio F(max-min)/F0 at 10 µM; hit rate 0.4% among 4,000; AID 624114;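 active = calcium fluorescence ratio, averaged over duplicates, at least 3 SD of the buffer-well ratio, meaning a nonspecific response in receptor-free cells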;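 note: untransfected parental HEK293 lacking MrgX1 used as counterscreen for MrgX1 allosteric activators; fluorescence change taken during the second addition on a kinetic imager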
HEK293 Ca cntr2 – counter-screen for MrgX1 activators: effect in parental HEK293 cells | shares compounds with MrgX1 antag | Fluo-4 calcium fluorescence (FDSS); hits give high values | fluorescence ratio F(max-min)/F0 at 10 µM | hit rate 8.7% among 4,000;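 active = calcium fluorescence ratio at least three times the spread of buffer wells, meaning a non-specific response in parental cells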
* = called active by the depositor; i = inactive; / = not tested or not shown.

SMILES	RGS4 pot	MrgX1 ag	MrgX1 PAM	RGS4 inh	MrgX1 antag	MrgX1 antag conf	HEK293 Ca flux	HEK293 Ca counter	HEK293 Ca cntr2	others
CCCCCn1c(=O)c(C(=O)Nc2ccccc2)c(O)c2ccccc21	i	i	i	i	i	/	/	/	/
COc1cccc(C(=O)C2CCCN(C3CCOCC3)C2)c1 (stereo not drawn)	i	i	i	i	i	/	/	/	/
ClCCN1CCN(c2ccnc3cc(Cl)ccc23)CC1	i	i	i	i	-17*	12%*	i	i	i
COc1cccc(C(=O)C2CN(C)CC2c2ccc(Cl)cc2)c1 (stereo not drawn)	i	i	i	i	i	/	/	/	/
Cc1sc2ncn(CC(=O)NCCCC(=O)N3CCC4(CC3)OCCO4)c(=O)c2c1C	/	i	i	/	i	/	/	/	/
O=C(O)C1C2CC3CC(C2)CC1(n1ncc(N2CCC4(CC2)OCCO4)c(Cl)c1=O)C3 (stereo not drawn)	i	i	i	i	i	/	/	/	/
NC(Cc1ccccc1)Cc1ccccc1	i	i	i	i	i	/	/	/	/
CCOC(=O)c1c(/N=C/C2C(=O)NC(=S)NC2=O)sc2c1CCC2	i	i	i	i	-7.5*	i	i	i	i
O=C(c1ccc2c3c(cccc13)CC2)C1CCCN(Cc2ncc[nH]2)C1 (stereo not drawn)	i	i	i	i	-4.7*	i	i	i	i
CC(N)Cc1ccccc1Sc1ccc(O)cc1 (stereo not drawn)	i	i	i	i	i	/	/	/	/
N#CSCC(=O)N1c2ccccc2CCc2ccccc21	i	i	8.5*	i	i	/	i	i	i	MrgX1 allo conf=i
O=C1NC(=O)C(=Cc2ccc3c(c2)OCO3)C(=O)N1	i	i	i	i	i	/	/	/	/
CCCCCn1c(=O)c(C(=O)Nc2cccc(C)c2)c(O)c2ccccc21	i	i	i	i	-5.2*	i	0.79*	i	i
CCCCn1c(=O)c(C(=O)NCCc2ccccc2)c(O)c2ccccc21	i	i	8.1*	i	i	/	i	i	i	MrgX1 allo conf=i
NCC(O)c1cc(O)c(O)cc1F (stereo not drawn)	/	i	6.5*	/	i	/	i	i	i	MrgX1 allo conf=i
Fc1ccccc1CNC1CN2CCC1CC2 (stereo not drawn)	i	i	i	i	i	/	/	/	/
CCCCn1c(=O)c(C(=O)NC(C)c2ccccc2)c(O)c2ccccc21 (stereo not drawn)	i	i	9.1*	i	i	/	i	50*	i	MrgX1 allo conf=i
COc1ccccc1CN1CCN(Cc2ccc(Cl)cc2)CC1	i	i	i	i	-5.3*	i	i	i	i
CCCN1CCC[C@@H](c2cccc(O)c2)C1	/	i	i	/	-5.6*	80%*	i	i	i
Ic1ccccc1CN[C@@H]1C2CCN(CC2)[C@@H]1C(c1ccccc1)c1ccccc1	/	i	i	/	-15*	5.6%*	i	i	i
COC(=O)C1=C(c2cc3ccccc3o2)C[C@@H]2CC[C@H]1N2C(=O)NCc1ccc(F)cc1	i	i	7.9*	i	i	/	i	i	i	MrgX1 allo conf=i
Cc1ccc2c(c1)CC1(CN2C)C(=O)NC(=O)N(c2cccc(C)c2C)C1=O (stereo not drawn)	i	i	i	i	i	/	/	/	/
Cc1cc(N2CCCCC2)ccc1C=C1C(=O)N(C)C(=S)N(C)C1=O	i	i	i	i	i	/	/	/	/
